PubChem BioAssay AID2632 (Broad Institute, 2010)

Test system: T. cruzi in NIH3T3, immunofluorescence replication, 4 d
Assay: amastigote replication in infected NIH3T3 cells – imaging, immunofluorescence, NIH3T3 host cells, mechanism study for T. cruzi infection inhibitor project, late-stage follow-up (AID 2632)
Conditions: hits give low values
Outline: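 Assay system: NIH3T3 host cells infected with Trypanosoma cruzi; Incubation: 2 h parasite infection, then 4-day compound exposure; Measured by: immunofluorescence imaging with anti-T. cruzi antibody and DAPI.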

SMILES: Cc1ccc(NC(=O)CCC(=O)N/N=C/c2ccc([N+](=O)[O-])o2)cc1C
- percent infected cells with replication (at 0.16 µM): 0%

SMILES: CCOc1ccc2oc(=O)cc(CN3CCN(Cc4ccccc4)CC3)c2c1
- percent infected cells with replication (at 2.16 µM): 0%

SMILES: CC(C)Oc1cccc(C(=O)C2CCCN(Cc3cnn(C(C)C)c3)C2)c1 (configuration not stated)
- percent infected cells with replication (at 0.38 µM): 0%

SMILES: CC(C)=CCCC(C)CN(C)CCc1ccccn1 (configuration not stated)
- percent infected cells with replication (at 0.83 µM): 2%

SMILES: CC(C)Oc1cccc(C(=O)C2CCCN(Cc3cnc(N4CCCC4)s3)C2)c1 (configuration not stated)
- percent infected cells with replication (at 1.4 µM): 2%

SMILES: CCn1ncc(CN2CCCC(C(=O)c3cccc(OC(C)C)c3)C2)c1C (configuration not stated)
- percent infected cells with replication (at 0.32 µM): 2%

SMILES: COc1ccc(CCN(C)C(=O)C2CCCN(Cc3ccc(OC)c(OC)c3)C2)cc1OC (configuration not stated)
- percent infected cells with replication (at 1 µM): 6%

SMILES: CCc1ccc2nc(N(CCN(C)C)C(=O)c3ccc4ncsc4c3)sc2c1
- percent infected cells with replication (at 0.87 µM): 2%

SMILES: CCCn1ncc(CN2CCCC(C(=O)c3cccc(OC(C)C)c3)C2)c1C (configuration not stated)
- percent infected cells with replication (at 0.54 µM): 4%

SMILES: CC1CCCN(C(=O)Cc2cn(Cc3cccc(Cl)c3)c3ccccc23)C1 (configuration not stated)
- percent infected cells with replication (at 17.9 µM): 0%

SMILES: O=S(=O)(NCC(c1cccnc1)N1CCN(c2ccc(F)cc2)CC1)c1ccccc1 (configuration not stated)
- percent infected cells with replication (at 0.66 µM): 0%

SMILES: CC(C)c1cccc(OCCCCN(C)C)c1
- percent infected cells with replication (at 5.87 µM): 0%

SMILES: OC(COc1ccc2ccccc2c1Br)Cn1ccnc1 (configuration not stated)
- percent infected cells with replication (at 5.01 µM): 2%

SMILES: CC(=O)c1cccc(CN2CCCC(CCC(=O)NCc3ccc(F)c(F)c3)C2)c1 (configuration not stated)
- percent infected cells with replication (at 0.7 µM): 8%

SMILES: Fc1ccc(CCNCc2ccc(Cl)c(Cl)c2)cc1
- percent infected cells with replication (at 1.22 µM): 0%

SMILES: O=C(Cc1cn(Cc2cccc(Cl)c2)c2ccccc12)N1CCCCCC1
- percent infected cells with replication (at 17.5 µM): 2%

SMILES: CC(C)(C)OC(=O)N/N=C\c1ccc([N+](=O)[O-])s1
- percent infected cells with replication (at 27 µM): 2%

SMILES: COc1ccccc1/C=C/C(=O)OCCCN(C)C
- percent infected cells with replication (at 7.93 µM): 6%

SMILES: Cc1ccccc1OCCCCCn1ccnc1
- percent infected cells with replication (at 5.3 µM): 4%

SMILES: CC1CC(C)CN(CCOCCSc2ccccc2)C1 (configuration not stated)
- percent infected cells with replication (at 0.89 µM): 2%

SMILES: COc1cc(C(=O)NCCC(C)C)ccc1OCc1ccc(Cl)cc1Cl
- percent infected cells with replication (at 13 µM): 0%

SMILES: CN(Cc1ccccc1)C(=O)C1CCCN(Cc2cccc(Cl)c2)C1 (configuration not stated)
- percent infected cells with replication (at 1.1 µM): 0%

SMILES: O=C(CNc1cccc2ccccc12)N/N=C/c1ccc([N+](=O)[O-])o1
- percent infected cells with replication (at 0.64 µM): 6%

SMILES: COCc1cc(CN2CCCC(CNC(=O)c3ccc(F)cc3)C2)ccc1OC (configuration not stated)
- percent infected cells with replication (at 1.18 µM): 0%

SMILES: O=C(NCC1CCCN(Cc2cccc(C(F)(F)F)c2)C1)c1ccc(F)cc1 (configuration not stated)
- percent infected cells with replication (at 1.11 µM): 2%

SMILES: COC(=O)N/N=C/c1ccc([N+](=O)[O-])o1
- percent infected cells with replication (at 4.69 µM): 8%

SMILES: CSc1ccc(CN2CCCC(CNC(=O)c3ccc(F)cc3)C2)cc1 (configuration not stated)
- percent infected cells with replication (at 1.2 µM): 6%
